From ChEMBL document CHEMBL3632484, “Synthesis and preliminary biological evaluation of a small library of hybrid compounds based on Ugi isocyanide multicomponent reactions with a marine natural product scaffold” (Bioorg Med Chem Lett, 2015)
≈ marks a conversion by molar mass, not a printed value.

What was measured:
[1] = test system: Plasmodium falciparum; experiment: Antiplasmodial activity against chloroquine-susceptible Plasmodium falciparum 3D7 infected in human O+ erythrocytes after 72 hrs by SYBR Green based parasite proliferation assay; assay type: functional, organism-based; settings: 3D7, 72 h
[2] = Antineuroinflammatory activity in LPS-primed rat neonatal microglia assessed as inhibition of PMA-stimulated release of TXB2 after 70 mins; assay type: functional
How it was run: (§1)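 Rat microglia primed with E. coli LPS, then stimulated with PMA (1 μM) for 70 min. Release of superoxide (O2–) and of TXB2 is measured, and the IC50 is the concentration that inhibits release. Short-term viability is checked in parallel by LDH release (LDH50 = 50% of total cellular LDH). Data come from 1–4 independent experiments.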

[3] = test system: Mycobacterium tuberculosis; experiment: Antimycobacterial activity against Mycobacterium tuberculosis H37Rv ATCC 27294 by microplate alamar blue assay; assay type: functional
How it was run: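 Minimum inhibitory concentration by microplate Alamar blue assay against the H37Rv laboratory strain, reported in μg/mL as the mean of three experiments.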

[4] = Cytotoxicity against rat neonatal microglia assessed as cell viability by lactate dehydrogenase release assay; settings: read-out: LD50 (the source's name)
How it was run: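 Rat microglia were primed with E. coli LPS and then stimulated with PMA (1 μM) for about 70 min. LDH release was measured as short-term viability. LDH50 is the concentration causing release of 50% of the total cellular LDH content. Data come from 1–4 independent experiments.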

[5] = Antineuroinflammatory activity in LPS-primed rat neonatal microglia assessed as inhibition of PMA-stimulated release of O2- after 70 mins; assay type: functional; how it was run: as §1
[6] = Selectivity index, ratio of IC50 for African green monkey Vero cells to IC50 for chloroquine-susceptible Plasmodium falciparum 3D7; assay type: toxicity, cell-based; settings: read-out: Ratio IC50
How it was run: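 Index calculated as Vero cell IC50 divided by the IC50 against chloroquine-susceptible P. falciparum 3D7. The 3D7 IC50 is the concentration giving 50% parasite survival, reported in nM as the mean ± standard error of three experiments.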

[7] = test system: Vero; experiment: Cytotoxicity against African green monkey Vero cells; assay type: cell-based; settings: Chlorocebus sabaeus
How it was run: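 IC50 in mammalian Vero cells, reported in nM as the mean of three experiments.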

Row | SMILES | IC50 [1] [µM] | IC50 [2] [µM] | MIC [3] [µg/mL] | CC50 [4] [µM] | IC50 [5] [µM] | selectivity ratio [6] | IC50 [7] [µM]
1 | [C-]#[N+][C@@]12CCC(=C)[C@H]3[C@H](CC(C)(C)NC(=O)CN(CCC(C)C)C(=O)c4ccncc4)C[C@H](C)[C@@H](CC[C@@H]1C)[C@@H]32 | 0.0115 | 3 | 14.9 (≈ 27.2 µM) | > 10 | > 10 | 1720 | 19.8
2 | [C-]#[N+][C@@]12CCC(=C)[C@H]3[C@H](CC(C)(C)NC(=O)CN(CCNc4ccnc5cc(Cl)ccc45)C(C)=O)C[C@H](C)[C@@H](CC[C@@H]1C)[C@@H]32 | 0.0111 | 0.8 | 17.9 (≈ 29 µM) | 5 | 1.7 | 2570 | 28.6
3 | [C-]#[N+][C@@]12CCC(=C)[C@H]3[C@H](CC(C)(C)NC(=O)CN(CCNc4ccnc5cc(Cl)ccc45)C(=O)c4ccncc4)C[C@H](C)[C@@H](CC[C@@H]1C)[C@@H]32 | 0.0036 | 0.9 | 52 (≈ 76.3 µM) | 5 | 5 | 7150 | 25.8
4 | [C-]#[N+][C@@]12CCC(=C)[C@H]3[C@H](CC(C)(C)NC(=O)CNC(=O)c4ccncc4)C[C@H](C)[C@@H](CC[C@@H]1C)[C@@H]32 | 0.0063 | 1.1 | 102 (≈ 214 µM) | > 10 | > 10 | – | –
5 | [C-]#[N+][C@@]12CCC(=C)[C@H]3[C@H](CC(C)(C)NC(=O)C(c4ccccc4)N(CCC(C)C)C(=O)c4ccncc4)C[C@H](C)[C@@H](CC[C@@H]1C)[C@@H]32 (mixture of isomers) | 0.013 | 0.1 | 56.4 | > 10 | > 10 | 3780 | 49.2
6 | [C-]#[N+]C(C)(C)C[C@@H]1C[C@H](C)[C@H]2CC[C@H](C)[C@@]3([N+]#[C-])CCC(=C)[C@@H]1[C@H]23 [DIISOCYANOAMPHILECTENE] | 0.0012 | 0.23 | 3.2 (≈ 9.86 µM) | > 10 | > 10 | 83100 | 99.7
7 | NNC(=O)c1ccncc1 [ISONIAZID] | – | – | 0.44 (≈ 3.21 µM) | – | – | – | –
